Experimental data taken from ChEMBL document CHEMBL4145460, “Discovery of novel high potent and cellular active ADC type PTP1B inhibitors with selectivity over TC-PTP via modification interacting with C site” (Eur J Med Chem, 2018).

Assays:
[1] = biological target: T1, Tyrosine-protein phosphatase non-receptor type 1 (Homo sapiens, UniProt P18031); assay: Inhibition of recombinant human PTP1B using pNNP as substrate after 30 mins
T1 sequence (P18031 whole entry): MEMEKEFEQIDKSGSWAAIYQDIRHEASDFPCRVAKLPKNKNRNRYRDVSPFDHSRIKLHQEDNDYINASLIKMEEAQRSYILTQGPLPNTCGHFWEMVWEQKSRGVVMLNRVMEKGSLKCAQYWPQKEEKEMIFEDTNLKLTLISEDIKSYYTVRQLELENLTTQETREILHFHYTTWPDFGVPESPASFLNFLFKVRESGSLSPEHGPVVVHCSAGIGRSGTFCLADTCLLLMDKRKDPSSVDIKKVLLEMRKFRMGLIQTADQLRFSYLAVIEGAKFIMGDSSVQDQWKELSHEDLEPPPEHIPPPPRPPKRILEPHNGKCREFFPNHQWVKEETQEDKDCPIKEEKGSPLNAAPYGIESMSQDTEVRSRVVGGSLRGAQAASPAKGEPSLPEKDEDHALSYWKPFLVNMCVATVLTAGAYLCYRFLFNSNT

Homo sapiens = species on record: Homo sapiens; assay: Selective ratio of IC50 for human TCPTP to IC50 for recombinant human PTP1B
Procedure, shortened: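 Ratio of TCPTP IC50 to PTP1B IC50. Both measured with the same pNPP assay: 2 mM pNPP, pH 6.5 with DTT and EDTA, 30 min at 37 °C, NaOH stop, A405, logit-derived IC50.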

[2] = biological target: T2, Tyrosine-protein phosphatase non-receptor type 6 (Homo sapiens, UniProt P29350); assay: Inhibition of human GST-tagged SHP1 (244 to 570 residues) expressed in Escherichia coli BL21-CondenPlus (DE3) using pNNP as substrate
T2 sequence (P29350 whole entry, the tested form may be a part): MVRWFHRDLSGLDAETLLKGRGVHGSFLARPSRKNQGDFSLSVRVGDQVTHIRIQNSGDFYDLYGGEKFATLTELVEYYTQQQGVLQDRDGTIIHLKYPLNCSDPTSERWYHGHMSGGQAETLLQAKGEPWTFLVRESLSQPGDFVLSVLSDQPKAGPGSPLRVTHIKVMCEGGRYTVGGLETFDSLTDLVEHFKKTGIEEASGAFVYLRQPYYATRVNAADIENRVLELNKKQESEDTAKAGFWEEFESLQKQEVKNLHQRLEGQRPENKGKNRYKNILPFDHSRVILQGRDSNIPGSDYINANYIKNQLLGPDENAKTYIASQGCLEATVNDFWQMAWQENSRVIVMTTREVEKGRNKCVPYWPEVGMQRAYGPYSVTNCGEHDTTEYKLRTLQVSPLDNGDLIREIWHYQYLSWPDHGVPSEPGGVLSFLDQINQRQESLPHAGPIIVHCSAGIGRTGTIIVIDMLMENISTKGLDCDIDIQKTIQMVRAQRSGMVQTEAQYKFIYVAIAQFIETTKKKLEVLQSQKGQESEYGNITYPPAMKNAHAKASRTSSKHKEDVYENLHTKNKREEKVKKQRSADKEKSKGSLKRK

[3] = biological target: T3, Tyrosine-protein phosphatase non-receptor type 11 (Homo sapiens) (UniProt Q06124); assay: Inhibition of human GST-tagged SHP2 ([…] residues) expressed in Escherichia coli BL21-CondenPlus (DE3) at 25 uM using pNNP as substrate relative to control
T3 sequence (whole entry): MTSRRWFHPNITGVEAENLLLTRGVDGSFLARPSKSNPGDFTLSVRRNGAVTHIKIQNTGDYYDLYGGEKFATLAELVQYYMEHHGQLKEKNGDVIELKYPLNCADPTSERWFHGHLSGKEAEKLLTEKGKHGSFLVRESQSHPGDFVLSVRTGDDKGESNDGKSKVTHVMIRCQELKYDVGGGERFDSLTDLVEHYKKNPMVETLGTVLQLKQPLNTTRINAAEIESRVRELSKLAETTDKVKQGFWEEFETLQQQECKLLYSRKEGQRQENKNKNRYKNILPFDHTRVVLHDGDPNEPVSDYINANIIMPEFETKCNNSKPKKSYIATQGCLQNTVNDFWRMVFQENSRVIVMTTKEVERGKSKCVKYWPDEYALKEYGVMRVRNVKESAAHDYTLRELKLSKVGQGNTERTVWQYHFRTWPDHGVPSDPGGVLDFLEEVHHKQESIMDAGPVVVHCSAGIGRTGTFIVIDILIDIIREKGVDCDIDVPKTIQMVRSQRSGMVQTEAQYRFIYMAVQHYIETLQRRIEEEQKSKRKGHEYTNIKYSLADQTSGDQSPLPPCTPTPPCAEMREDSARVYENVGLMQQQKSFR

[4] = biological target: T4, Tyrosine-protein phosphatase non-receptor type 2 (Homo sapiens, UniProt P17706); assay: Inhibition of human TCPTP using pNNP as substrate after 30 mins
T4 sequence (P17706 whole entry): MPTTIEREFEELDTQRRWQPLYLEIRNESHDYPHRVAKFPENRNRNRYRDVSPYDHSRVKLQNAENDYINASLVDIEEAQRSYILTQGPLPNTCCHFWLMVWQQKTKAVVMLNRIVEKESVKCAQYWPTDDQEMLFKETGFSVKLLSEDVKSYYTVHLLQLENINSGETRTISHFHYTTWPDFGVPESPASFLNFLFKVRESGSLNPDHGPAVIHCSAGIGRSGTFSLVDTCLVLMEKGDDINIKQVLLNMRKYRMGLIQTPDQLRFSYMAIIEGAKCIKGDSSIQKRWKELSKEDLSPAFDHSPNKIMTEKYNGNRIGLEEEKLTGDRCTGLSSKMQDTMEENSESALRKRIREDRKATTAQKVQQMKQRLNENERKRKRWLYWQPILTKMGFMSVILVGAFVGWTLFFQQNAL

[5] = biological target: T5, Receptor-type tyrosine-protein phosphatase F (Homo sapiens, UniProt P10586); assay: Inhibition of human GST-tagged LAR D1 (1275 to 1613 residues) expressed in Escherichia coli BL21-CondenPlus (DE3) using pNNP as substrate
T5 sequence (P10586 whole entry, the tested form may be a part): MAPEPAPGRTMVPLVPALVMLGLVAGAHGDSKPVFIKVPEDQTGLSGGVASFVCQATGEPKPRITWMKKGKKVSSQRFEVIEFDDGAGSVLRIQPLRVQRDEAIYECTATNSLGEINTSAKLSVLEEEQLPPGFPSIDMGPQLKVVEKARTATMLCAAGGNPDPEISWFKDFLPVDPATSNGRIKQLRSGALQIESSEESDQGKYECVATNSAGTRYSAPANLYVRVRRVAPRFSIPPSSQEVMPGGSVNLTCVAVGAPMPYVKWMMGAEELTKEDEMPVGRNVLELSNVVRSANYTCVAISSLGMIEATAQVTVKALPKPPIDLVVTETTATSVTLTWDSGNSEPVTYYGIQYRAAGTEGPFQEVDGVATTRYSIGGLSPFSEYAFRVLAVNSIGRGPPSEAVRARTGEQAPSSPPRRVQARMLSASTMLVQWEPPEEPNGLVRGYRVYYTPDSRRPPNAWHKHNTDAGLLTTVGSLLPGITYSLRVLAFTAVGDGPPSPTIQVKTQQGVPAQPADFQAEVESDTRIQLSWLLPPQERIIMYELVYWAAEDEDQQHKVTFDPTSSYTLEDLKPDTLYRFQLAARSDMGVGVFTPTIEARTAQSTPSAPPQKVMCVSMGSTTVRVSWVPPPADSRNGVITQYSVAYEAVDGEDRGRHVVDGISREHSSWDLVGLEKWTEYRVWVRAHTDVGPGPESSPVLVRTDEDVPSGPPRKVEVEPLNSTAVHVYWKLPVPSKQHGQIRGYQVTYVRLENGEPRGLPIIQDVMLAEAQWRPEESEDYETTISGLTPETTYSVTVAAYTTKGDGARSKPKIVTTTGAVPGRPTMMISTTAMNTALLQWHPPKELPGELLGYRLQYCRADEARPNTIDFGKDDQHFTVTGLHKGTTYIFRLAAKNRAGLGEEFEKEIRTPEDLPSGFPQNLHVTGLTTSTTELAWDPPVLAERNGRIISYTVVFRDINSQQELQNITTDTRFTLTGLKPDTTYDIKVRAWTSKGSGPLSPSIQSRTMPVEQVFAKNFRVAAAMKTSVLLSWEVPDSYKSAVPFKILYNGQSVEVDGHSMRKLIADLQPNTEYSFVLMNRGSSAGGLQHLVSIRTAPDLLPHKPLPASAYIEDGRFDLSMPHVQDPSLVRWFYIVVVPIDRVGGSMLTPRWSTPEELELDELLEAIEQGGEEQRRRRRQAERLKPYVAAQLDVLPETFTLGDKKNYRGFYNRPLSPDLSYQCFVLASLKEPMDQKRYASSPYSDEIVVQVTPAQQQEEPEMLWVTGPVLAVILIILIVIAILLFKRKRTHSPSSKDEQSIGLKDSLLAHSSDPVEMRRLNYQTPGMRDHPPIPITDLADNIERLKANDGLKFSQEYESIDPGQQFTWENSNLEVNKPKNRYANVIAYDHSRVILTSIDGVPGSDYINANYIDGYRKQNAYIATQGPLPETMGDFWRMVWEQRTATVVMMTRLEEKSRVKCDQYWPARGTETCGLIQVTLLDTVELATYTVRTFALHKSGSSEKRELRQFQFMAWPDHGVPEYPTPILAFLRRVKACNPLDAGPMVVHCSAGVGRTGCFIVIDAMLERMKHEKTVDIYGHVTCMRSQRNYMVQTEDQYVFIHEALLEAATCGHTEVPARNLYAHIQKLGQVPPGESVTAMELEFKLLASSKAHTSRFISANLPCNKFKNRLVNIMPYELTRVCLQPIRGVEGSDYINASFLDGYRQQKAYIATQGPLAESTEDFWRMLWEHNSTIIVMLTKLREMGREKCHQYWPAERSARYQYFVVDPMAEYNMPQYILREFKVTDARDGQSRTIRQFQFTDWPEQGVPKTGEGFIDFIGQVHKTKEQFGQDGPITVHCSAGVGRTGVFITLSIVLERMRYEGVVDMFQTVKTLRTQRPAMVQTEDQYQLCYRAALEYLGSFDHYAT

[6] = biological target: T6, Tyrosine-protein phosphatase non-receptor type 1 (Homo sapiens) (UniProt P18031); assay: Inhibition of recombinant human PTP1B at 25 uM using pNNP as substrate after 30 mins relative to control
T6 sequence (whole entry): T1 sequence (P18031 whole entry)
Procedure, shortened: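 Recombinant PTP1B, 30 nM, with 2 mM pNPP, 1 mM dithiothreitol and 1 mM EDTA at pH 6.5. Compounds delivered from DMSO. Incubated 30 min at 37 °C, stopped with 2.5 M NaOH, pNP read at 405 nm.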

[7] = biological target: T5, Receptor-type tyrosine-protein phosphatase F; assay: Inhibition of human GST-tagged LAR D1 (1275 to 1613 residues) expressed in Escherichia coli BL21-CondenPlus (DE3) at 25 uM using pNNP as substrate relative to control
[8] = biological target: T7, Tyrosine-protein phosphatase non-receptor type 11 (Homo sapiens, UniProt Q06124); assay: Inhibition of human GST-tagged SHP2 ([…] residues) expressed in Escherichia coli BL21-CondenPlus (DE3) using pNNP as substrate
T7 sequence (Q06124 whole entry): T3 sequence (whole entry)

[9] = biological target: T2, Tyrosine-protein phosphatase non-receptor type 6; assay: Inhibition of human GST-tagged SHP1 (244 to 570 residues) expressed in Escherichia coli BL21-CondenPlus (DE3) at 25 uM using pNNP as substrate relative to control
L6 [10] = assay: Antidiabetic activity in rat L6 cells assessed as increase in insulin-stimulated 2-NBDG uptake at 10 uM after 30 mins by fluorescent assay relative to control; format: functional
Procedure, shortened: (§1)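 Differentiated L6 myotubes rinsed with warm PBS, serum-starved (serum-free DMEM 3 h, 37 °C; figure legend says 2 h), then exposed to compound at […] for 4 h. Insulin 10 nM for 10 min at 37 °C in Krebs-Ringer phosphate buffer pH 7.4, then 2-NBDG added. Uptake read after 30 min by fluorescence at ex 485/em 535 nm. Background from cells with drug but no 2-NBDG. n = 3, mean ± SEM.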

L6 [11] = assay: Antidiabetic activity in rat L6 cells assessed as increase in insulin-stimulated 2-NBDG uptake at 2.5 uM after 30 mins by fluorescent assay relative to control; format: functional; procedure, shortened: as §1
L6 [12] = assay: Antidiabetic activity in rat L6 cells assessed as increase in insulin-stimulated 2-NBDG uptake at 0.5 uM after 30 mins by fluorescent assay relative to control; format: functional; procedure, shortened: as §1

SMILES | IC50 [1] [nM] | Ratio IC50 (Homo sapiens) | IC50 [2] [nM] | IC50 [4] [nM] | also measured
CCCCOc1ccc(NC(=O)NCc2cc(OCC)c(NS(C)(=O)=O)cc2OCC)cc1C(=O)OC | 711 |  |  |  | 
CCNC(=O)c1cc(NC(=O)NCc2cc(OCC)c(NS(C)(=O)=O)cc2OCC)ccc1OCC | 169 |  |  |  | 
CCOc1cc(NS(C)(=O)=O)c(OCC)cc1CNC(=O)Nc1ccc(OCC)c(C(=O)Nc2ccc(OC)cc2)c1 |  |  |  |  | inhibition [6]: < 50%
CCCNC(=O)c1cc(NC(=O)NCc2cc(OCC)c(NS(C)(=O)=O)cc2OCC)ccc1OCC | 184 | 10.9 | 8630 | 2020 | inhibition [7]: < 50%; inhibition [3]: < 50%
CCCOc1ccc(NC(=O)NCc2cc(OCC)c(NS(C)(=O)=O)cc2OCC)cc1C(=O)OC | 68.2 | 17.3 | 3450 | 1180 | inhibition [7]: < 50%; IC50 [8]: 7760 nM
CCOc1cc(NS(C)(=O)=O)c(OCC)cc1CNC(=O)Nc1ccc(OCC)c(C(=O)NC)c1 | 166 | 45.9 |  | 7620 | inhibition [7]: < 50%; inhibition [9]: < 50%; inhibition [3]: < 50%
CCOc1cc(NS(C)(=O)=O)c(OCC)cc1CNC(=O)Nc1ccc(OCC)c(C(=O)Nc2ccccc2)c1 |  |  |  |  | inhibition [6]: < 50%
CCOc1cc(NS(C)(=O)=O)c(OCC)cc1CNC(=O)Nc1ccc(OCC)c(C(=O)Nc2ccc(OC)c(OC)c2)c1 | 66.2 | 5.9 | 850 | 390 | IC50 [8]: 1590 nM; Activity (L6 [10]): 25.8%; Activity (L6 [11]): 18.7%; IC50 [5]: 7340 nM; Activity (L6 [12]): 6.6%

Continued, in another order:

IC50 [1] [nM] | Ratio IC50 (Homo sapiens) | IC50 [2] [nM] | IC50 [4] [nM] | SMILES | also measured
209 | 4.1 | 2940 | 870 | CCOc1cc(NS(C)(=O)=O)c(OCC)cc1CNC(=O)Nc1ccc(OCC)c(C(=O)Nc2ccc(C)cc2)c1 | inhibition [3]: < 50%; IC50 [5]: 6950 nM
981 |  |  |  | CCOc1cc(NS(C)(=O)=O)c(OCC)cc1CNC(=O)Nc1ccc(OCC)c(C(=O)Nc2cccc(OC)c2)c1 | 
18.6 | 36 | 1090 | 670 | CCOc1cc(NS(C)(=O)=O)c(OCC)cc1CNC(=O)Nc1ccc(OCC)c(C(=O)OC)c1 | IC50 [8]: 910 nM; Activity (L6 [10]): 22.9%; Activity (L6 [11]): 22.4%; IC50 [5]: 5360 nM; Activity (L6 [12]): 16.2%
